Read-outs that look alike come from different tables or passages of the source.
Tests used:
human P-gp Q132R/Y953F = human P-gp Q132R/Y953F (Homo sapiens, UniProt P08183, Q132R/Y953F); assay: Inhibition of rh123 efflux, Q132R/Y953F mutant; format: cell-based; conditions: for fold higher IC50 value than the Q132R mutation: Q132R/Y953F mutant vs Q132R
human P-gp wild-type = human P-gp wild-type (Homo sapiens, UniProt P08183); format: cell-based
human P-gp Q132R [1] = target: T1, human P-gp Q132R (Homo sapiens, UniProt P08183, Q132R); assay: Inhibition of rh123 efflux, Q132R mutant; format: cell-based; conditions: for fold difference in IC50 values for wild-type protein and the Q132R mutant: Q132R mutant vs wild-type
T1 sequence (P08183 whole entry Q132R): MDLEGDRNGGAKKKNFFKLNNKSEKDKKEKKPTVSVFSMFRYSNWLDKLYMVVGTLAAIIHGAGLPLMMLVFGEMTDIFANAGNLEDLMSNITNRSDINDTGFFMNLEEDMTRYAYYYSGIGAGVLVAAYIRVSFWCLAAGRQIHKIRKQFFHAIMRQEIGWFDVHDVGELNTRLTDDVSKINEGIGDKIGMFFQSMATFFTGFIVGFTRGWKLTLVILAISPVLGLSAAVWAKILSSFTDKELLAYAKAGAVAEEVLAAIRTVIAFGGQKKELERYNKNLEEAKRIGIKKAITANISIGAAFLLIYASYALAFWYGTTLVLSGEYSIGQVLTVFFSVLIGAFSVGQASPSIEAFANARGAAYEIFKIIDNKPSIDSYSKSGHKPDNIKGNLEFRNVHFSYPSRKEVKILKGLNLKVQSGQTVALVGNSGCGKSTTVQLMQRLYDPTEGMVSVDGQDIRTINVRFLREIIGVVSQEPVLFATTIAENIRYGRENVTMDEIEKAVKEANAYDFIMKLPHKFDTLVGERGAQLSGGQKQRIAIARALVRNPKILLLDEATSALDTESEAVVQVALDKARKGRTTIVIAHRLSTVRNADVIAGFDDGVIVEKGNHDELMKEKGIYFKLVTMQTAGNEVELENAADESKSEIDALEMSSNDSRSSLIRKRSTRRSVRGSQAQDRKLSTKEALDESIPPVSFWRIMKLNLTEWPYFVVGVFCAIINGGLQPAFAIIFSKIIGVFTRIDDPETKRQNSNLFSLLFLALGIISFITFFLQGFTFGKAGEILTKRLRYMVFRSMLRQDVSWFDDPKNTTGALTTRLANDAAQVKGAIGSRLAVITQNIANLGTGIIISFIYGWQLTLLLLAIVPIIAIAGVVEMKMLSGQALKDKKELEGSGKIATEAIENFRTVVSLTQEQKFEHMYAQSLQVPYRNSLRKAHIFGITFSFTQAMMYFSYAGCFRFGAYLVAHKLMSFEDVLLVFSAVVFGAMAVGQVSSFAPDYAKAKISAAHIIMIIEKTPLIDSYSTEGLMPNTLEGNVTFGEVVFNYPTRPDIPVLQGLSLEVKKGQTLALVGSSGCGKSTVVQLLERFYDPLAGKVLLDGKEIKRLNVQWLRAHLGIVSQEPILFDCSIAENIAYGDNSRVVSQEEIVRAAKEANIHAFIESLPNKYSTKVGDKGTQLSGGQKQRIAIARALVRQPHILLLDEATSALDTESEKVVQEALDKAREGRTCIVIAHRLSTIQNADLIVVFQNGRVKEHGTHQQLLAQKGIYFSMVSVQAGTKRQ

[2] = pKa and protonated fraction of propafenone analogs; format: physicochemical; conditions: at intracellular pH, estimated from pKa
human P-gp Y953F = human P-gp Y953F (Homo sapiens, UniProt P08183, Y953F); assay: Inhibition of rh123 efflux, Y953F mutant; format: cell-based
human P-gp Y953F, sequence (P08183 whole entry Y953F): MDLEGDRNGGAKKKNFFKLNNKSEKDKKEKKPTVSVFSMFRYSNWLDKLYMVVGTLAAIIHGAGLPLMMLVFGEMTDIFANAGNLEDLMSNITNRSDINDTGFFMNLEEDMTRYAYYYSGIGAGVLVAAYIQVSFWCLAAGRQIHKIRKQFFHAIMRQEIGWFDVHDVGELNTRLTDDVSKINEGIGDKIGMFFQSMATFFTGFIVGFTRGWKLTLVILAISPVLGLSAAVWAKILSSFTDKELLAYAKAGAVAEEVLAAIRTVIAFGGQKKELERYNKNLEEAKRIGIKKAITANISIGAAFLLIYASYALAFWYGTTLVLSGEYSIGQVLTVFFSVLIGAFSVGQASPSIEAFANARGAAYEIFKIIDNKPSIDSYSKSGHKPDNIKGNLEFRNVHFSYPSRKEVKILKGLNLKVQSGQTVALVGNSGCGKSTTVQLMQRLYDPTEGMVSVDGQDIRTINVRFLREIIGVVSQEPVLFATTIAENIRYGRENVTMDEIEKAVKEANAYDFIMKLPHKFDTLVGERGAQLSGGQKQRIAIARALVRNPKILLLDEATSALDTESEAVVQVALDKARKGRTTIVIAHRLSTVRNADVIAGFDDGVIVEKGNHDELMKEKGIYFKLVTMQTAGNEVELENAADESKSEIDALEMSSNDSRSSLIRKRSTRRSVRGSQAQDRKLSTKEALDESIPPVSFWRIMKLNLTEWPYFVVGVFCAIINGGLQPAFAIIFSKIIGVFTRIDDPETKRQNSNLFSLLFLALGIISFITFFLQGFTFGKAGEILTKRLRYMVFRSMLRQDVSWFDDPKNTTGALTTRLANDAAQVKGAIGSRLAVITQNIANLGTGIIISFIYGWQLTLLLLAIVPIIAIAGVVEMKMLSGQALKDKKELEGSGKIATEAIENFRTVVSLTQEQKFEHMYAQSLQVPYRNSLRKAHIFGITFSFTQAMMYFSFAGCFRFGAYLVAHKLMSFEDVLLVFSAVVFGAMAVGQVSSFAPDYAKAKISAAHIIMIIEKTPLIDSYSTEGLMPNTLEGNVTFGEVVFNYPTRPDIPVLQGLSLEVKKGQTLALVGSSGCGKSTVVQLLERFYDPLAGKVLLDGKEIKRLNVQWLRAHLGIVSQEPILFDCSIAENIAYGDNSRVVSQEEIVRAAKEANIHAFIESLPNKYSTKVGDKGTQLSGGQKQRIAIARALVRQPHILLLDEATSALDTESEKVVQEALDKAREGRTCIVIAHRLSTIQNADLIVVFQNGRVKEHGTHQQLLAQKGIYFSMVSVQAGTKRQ

[3] = test system: human P-gp Q132R/Y950F/Y953F; assay: Inhibition of rh123 efflux, Q132R/Y950F/Y953F triple mutant; format: cell-based; conditions: in the Q132R background
[4] = ref Ecker et al., 1999; cited from earlier work
human P-gp Y950F = human P-gp Y950F (Homo sapiens, UniProt P08183, Y950F); assay: Inhibition of rh123 efflux, Y950F mutant; format: cell-based
human P-gp Y950F, sequence (P08183 whole entry Y950F): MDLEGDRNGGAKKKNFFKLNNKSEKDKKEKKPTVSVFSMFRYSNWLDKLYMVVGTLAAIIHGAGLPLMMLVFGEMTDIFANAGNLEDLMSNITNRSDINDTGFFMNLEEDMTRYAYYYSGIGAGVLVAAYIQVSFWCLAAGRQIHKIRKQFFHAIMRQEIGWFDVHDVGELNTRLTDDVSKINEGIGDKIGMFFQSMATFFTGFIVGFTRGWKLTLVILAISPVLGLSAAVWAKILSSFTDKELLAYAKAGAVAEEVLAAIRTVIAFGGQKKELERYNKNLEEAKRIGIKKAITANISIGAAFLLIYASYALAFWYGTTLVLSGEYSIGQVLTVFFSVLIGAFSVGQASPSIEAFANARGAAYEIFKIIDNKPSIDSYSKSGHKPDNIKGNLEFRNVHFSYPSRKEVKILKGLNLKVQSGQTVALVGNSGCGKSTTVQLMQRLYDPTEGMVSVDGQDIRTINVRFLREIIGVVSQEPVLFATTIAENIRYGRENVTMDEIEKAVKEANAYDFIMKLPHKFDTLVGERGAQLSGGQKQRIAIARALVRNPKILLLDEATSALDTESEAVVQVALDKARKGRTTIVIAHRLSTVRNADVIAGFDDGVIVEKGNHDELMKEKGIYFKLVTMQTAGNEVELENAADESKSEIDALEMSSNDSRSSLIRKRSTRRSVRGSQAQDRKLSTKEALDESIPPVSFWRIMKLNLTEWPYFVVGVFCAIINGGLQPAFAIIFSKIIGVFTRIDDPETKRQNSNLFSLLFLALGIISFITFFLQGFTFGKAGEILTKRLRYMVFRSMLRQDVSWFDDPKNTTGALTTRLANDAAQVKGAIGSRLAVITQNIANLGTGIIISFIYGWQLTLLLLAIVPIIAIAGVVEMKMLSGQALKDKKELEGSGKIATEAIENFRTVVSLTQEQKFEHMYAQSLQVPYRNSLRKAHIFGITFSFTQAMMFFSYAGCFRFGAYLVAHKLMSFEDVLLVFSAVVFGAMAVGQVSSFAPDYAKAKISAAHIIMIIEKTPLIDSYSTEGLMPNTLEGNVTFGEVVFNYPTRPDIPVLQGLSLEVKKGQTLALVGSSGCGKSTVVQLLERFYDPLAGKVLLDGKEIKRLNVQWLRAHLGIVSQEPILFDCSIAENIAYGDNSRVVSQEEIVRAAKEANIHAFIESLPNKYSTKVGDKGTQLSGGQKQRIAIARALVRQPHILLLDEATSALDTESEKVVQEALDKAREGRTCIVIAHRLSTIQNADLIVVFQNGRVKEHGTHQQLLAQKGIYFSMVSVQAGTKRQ

human P-gp Y950F/Y953F = human P-gp Y950F/Y953F (Homo sapiens, UniProt P08183, Y950F/Y953F); assay: Inhibition of rh123 efflux, Y950F/Y953F double mutant; format: cell-based
human P-gp Q132R/Y950F = human P-gp Q132R/Y950F (Homo sapiens, UniProt P08183, Q132R/Y950F); assay: Inhibition of rh123 efflux, Q132R/Y950F mutant; format: cell-based
human P-gp Q773R = human P-gp Q773R (Homo sapiens, UniProt P08183, Q773R); assay: Continuous monitoring of rh123 zero trans efflux, Q773R mutant; format: cell-based; conditions: mean ± S.D.
Method in brief: (§1)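 HEK293 cells, with endogenous P-gp knocked down by lentiviral shRNA and puromycin selection, were transiently transfected with hexa-His human P-gp mutants. Cells were loaded with 0.53 μM rh123 (final) in DMEM pH 7.8 for 30 min at 37°C, chilled and washed, then effluxed into 37°C DMEM pH 7.4. Flow cytometry ran 5 min at 37°C (488/534 nm). Exponential-fit k was normalized to MRK16 surface staining. n≥3.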

human P-gp Q132R [5] = target: T1, human P-gp Q132R; assay: Continuous monitoring of rh123 zero trans efflux, Q132R mutant; format: cell-based; conditions: mean ± S.D.
Method in brief: as §1

[6] = target: human P-gp Q773R/Y950F/Y953F (Homo sapiens, UniProt P08183, Q773R/Y950F/Y953F); assay: Continuous monitoring of rh123 zero trans efflux, Q773R/Y950F/Y953F mutant; format: cell-based; conditions: expressed at the surface
Method in brief: as §1

human P-gp wild-type, sequence (P08183 whole entry): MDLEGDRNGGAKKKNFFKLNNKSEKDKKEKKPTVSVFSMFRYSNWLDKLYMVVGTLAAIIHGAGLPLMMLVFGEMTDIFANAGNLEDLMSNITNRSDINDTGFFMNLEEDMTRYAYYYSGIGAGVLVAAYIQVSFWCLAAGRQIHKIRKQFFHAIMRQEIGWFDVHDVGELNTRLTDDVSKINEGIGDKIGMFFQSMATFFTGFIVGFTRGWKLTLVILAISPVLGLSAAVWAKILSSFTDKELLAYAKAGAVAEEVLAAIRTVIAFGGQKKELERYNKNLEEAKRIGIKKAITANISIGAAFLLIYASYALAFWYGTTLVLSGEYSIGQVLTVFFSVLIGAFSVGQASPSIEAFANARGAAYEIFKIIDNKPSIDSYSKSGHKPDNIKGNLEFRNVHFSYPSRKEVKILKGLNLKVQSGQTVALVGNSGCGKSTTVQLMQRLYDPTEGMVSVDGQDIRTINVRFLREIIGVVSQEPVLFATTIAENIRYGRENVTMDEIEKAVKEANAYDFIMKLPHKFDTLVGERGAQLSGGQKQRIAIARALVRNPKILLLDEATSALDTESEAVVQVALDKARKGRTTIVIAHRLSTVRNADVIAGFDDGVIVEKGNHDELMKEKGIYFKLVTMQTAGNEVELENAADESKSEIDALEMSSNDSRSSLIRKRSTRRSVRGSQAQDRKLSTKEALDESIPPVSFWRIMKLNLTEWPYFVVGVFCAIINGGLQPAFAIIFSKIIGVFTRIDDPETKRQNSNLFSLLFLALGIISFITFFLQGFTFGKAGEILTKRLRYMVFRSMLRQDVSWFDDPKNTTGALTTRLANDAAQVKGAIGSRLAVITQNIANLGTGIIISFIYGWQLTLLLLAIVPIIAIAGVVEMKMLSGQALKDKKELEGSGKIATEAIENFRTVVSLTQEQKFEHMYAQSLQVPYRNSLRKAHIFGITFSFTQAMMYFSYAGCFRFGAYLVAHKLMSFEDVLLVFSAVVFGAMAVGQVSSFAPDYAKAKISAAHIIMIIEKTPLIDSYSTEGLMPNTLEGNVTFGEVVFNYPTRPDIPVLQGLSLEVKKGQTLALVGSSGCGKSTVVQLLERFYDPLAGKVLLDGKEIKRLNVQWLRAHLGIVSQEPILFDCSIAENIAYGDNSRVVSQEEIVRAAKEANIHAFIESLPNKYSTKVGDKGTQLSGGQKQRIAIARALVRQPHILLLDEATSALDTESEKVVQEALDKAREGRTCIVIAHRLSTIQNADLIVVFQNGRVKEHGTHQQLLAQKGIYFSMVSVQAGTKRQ

Compound | fold higher IC50 value than the Q132R mutation (human P-gp Q132R/Y953F) [fold] | fold difference in IC50 values for wild-type protein and the Q132R mutant (human P-gp Q132R [1]) | percentage of protonated (charged) species [2] | fold change in IC50 [3] [fold] | pKa [4] | IC50 (human P-gp Y950F/Y953F) [nM] | IC50 (human P-gp wild-type) [nM] | IC50 (human P-gp Q132R [1]) [nM] | IC50 (human P-gp Y953F) [nM] | IC50 (human P-gp Y950F) [nM] | other results
O=C(CCc1ccccc1)c1ccccc1OCC(O)CN1CCCCC1 (stereo not drawn) [GPV005] | 1.5 | at least 3 fold | > 90% | 2.3 | 8.4 |  |  |  |  |  | IC50 (human P-gp wild-type; read-out: IC50 for inhibition of rh123 efflux, wild-type P-gp, HEK293 cells, 37°C, mean ± S.D.): 518 ± 141 nM; IC50 (human P-gp Q132R [1]; read-out: IC50 for inhibition of rh123 efflux, Q132R mutant, HEK293 cells, mean ± S.D.): 1410 ± 215 nM; IC50 (human P-gp Y953F; read-out: IC50 for inhibition of rh123 efflux, Y953F mutant, HEK293 cells, mean ± S.D.): 1210 ± 362 nM; IC50 (human P-gp Y950F; read-out: IC50 for inhibition of rh123 efflux, Y950F mutant, HEK293 cells, mean ± S.D.): 1350 ± 229 nM
O=C(CCc1ccccc1)c1ccccc1OCC(O)CN1CCN(c2ccc(F)cc2)CC1 (stereo not drawn) [GPV031, 1-(2-(3-(4-(4-fluorophenyl)piperazin-1-yl)-2-hydroxypropoxy)phenyl)-3-phenylpropan-1-one] | 2.1 | at least 3 fold | 60–70% | 2.7 | 7.3 | 630 ± 87 | 85 ± 22 | 521 ± 183 | 287 ± 109 | 238 ± 84 | 
CCCN(CC(O)COc1ccccc1C(=O)CCc1ccccc1)C(=O)c1ccccc1 (stereo not drawn) [GPV366, N-(2-hydroxy-3-(2-(3-phenylpropanoyl)phenoxy)propyl)-N-propylbenzamide] | 3.0 |  |  | 4.9 |  | 17800 | 2240 ± 391 | 1070 ± 282 | 15900 | 2980 ± 79 | fold change in IC50 relative to wild-type (human P-gp Y950F/Y953F; Y950F/Y953F mutant vs wild-type): 8 fold; IC50 (human P-gp Q132R/Y953F): 3260 ± 965 nM; IC50 (human P-gp Q132R/Y950F): 966 ± 259 nM; fold change in IC50 relative to wild-type (human P-gp Y953F; Y953F mutant vs wild-type): 7.1 fold
COC(=O)c1ccccc1-c1c2ccc(=N)cc-2oc2cc(N)ccc12 [rh123, rhodamine123] |  |  |  |  |  |  |  |  |  |  | rh123 efflux (fractional transport rate) (human P-gp Q773R): 37% ± 8%; rh123 efflux (fractional transport rate) (human P-gp Q132R [5]): 75% ± 11%; rh123 efflux [6]: no rh123 efflux was detectable

— PMC4503343 (Molecular pharmacology, 2013)
